In ChEMBL document CHEMBL1139172, “Identification, synthesis, and biological evaluation of novel pyrazoles as low molecular weight luteinizing hormone receptor agonists” (Bioorg Med Chem Lett, 2007):

Assays:
[1] = biological target: T1, Lutropin-choriogonadotropic hormone receptor (Homo sapiens, UniProt P22888); test: Agonist activity at human LH receptor expressed in CHO cells assessed as production of cAMP after 60 mins by SPA relative to luteinizing harmone; type: functional, cell-based
[2] = biological target: T1, Lutropin-choriogonadotropic hormone receptor; test: Agonist activity at human LH receptor expressed in CHO cells assessed as production of cAMP after 60 mins by SPA; type: functional, cell-based
[3] = tested on: Rattus norvegicus; test: Induction of testosterone in Sprague-Dawley rat at 4 to 32 mg/kg, ip by radioimmunoassay; type: functional, organism-based
Procedure, shortened: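 Adult Sprague–Dawley rats implanted subcutaneously in the scapular region on day 1 with a 7-day slow-release pellet of 7.5 mg diethylstilbestrol. Two days later, ip injection of 0, 4, 16 or 32 mg/kg; 3 rats per group. Blood taken by retro-orbital plexus 2 h after dosing; serum frozen at -80 °C. Testosterone measured by ELISA (legend says radioimmunoassay), with standard deviations.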

[4] = biological target: Lutropin-choriogonadotropic hormone receptor (Rattus norvegicus) (UniProt P16235); test: Efficacy at LH receptor in Sprague-Dawley rat Leydig cells assessed as production of testosterone after 3 hrs; type: cell-based
Procedure, shortened: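 Leydig cells from male Sprague–Dawley rats aged 21–40 days. Decapsulated testis digested 15 min at 37 °C, 5% CO2, in phenol red-free DMEM/F12 with 0.1% collagenase. Washed cells plated at 350,000/well in phenol red-free DMEM/F12 with 0.1% BSA and stimulated 3 h. After centrifugation, medium testosterone measured by ELISA. ED50 and efficacy derived.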

T1 sequence (P22888 whole entry): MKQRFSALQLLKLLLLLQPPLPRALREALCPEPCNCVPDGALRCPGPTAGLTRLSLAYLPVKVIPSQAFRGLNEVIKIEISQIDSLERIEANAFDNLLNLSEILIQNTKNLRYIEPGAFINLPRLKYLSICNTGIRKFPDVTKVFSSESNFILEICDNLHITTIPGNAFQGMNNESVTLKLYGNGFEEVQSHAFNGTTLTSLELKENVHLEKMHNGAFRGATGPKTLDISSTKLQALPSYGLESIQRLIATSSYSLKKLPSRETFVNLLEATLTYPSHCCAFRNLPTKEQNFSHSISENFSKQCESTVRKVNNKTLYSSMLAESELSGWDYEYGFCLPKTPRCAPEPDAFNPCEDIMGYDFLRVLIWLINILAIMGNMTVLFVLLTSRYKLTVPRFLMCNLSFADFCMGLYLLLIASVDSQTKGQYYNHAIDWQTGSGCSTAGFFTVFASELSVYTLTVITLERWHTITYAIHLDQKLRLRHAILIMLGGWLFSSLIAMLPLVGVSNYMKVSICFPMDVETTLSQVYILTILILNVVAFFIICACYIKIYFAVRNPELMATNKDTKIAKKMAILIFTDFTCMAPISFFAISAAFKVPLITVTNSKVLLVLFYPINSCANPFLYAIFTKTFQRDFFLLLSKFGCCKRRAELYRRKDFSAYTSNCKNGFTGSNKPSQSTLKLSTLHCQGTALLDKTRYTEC
Chain of Lutropin-choriogonadotropic hormone receptor (Rattus norvegicus) (P16235 whole entry): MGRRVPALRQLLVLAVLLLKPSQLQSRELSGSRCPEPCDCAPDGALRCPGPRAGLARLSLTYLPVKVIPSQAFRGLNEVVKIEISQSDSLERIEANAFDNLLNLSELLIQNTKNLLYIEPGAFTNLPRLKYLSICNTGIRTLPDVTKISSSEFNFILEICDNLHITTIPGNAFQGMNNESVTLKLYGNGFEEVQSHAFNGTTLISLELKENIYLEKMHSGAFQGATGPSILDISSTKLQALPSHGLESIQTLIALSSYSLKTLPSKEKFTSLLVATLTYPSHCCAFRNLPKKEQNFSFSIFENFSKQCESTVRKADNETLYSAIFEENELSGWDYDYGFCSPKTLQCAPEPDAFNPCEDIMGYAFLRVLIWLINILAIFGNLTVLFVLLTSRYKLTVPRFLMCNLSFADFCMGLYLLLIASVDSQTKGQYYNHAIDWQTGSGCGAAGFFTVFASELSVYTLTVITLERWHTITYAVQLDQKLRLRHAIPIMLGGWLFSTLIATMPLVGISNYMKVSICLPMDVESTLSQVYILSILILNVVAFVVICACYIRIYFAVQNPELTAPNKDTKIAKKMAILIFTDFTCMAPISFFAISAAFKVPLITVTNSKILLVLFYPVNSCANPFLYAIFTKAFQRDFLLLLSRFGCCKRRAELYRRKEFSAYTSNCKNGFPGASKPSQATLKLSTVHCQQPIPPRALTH

Row | Structure (SMILES) | Activity [1] | EC50 [2] | Activity [3] | ED50 [4] | Efficacy [4]
1 | CC(C)(C)c1ccc(-n2nc(-c3cccnc3)cc2CCCCC(=O)NCCc2ccc(O)cc2)cc1 | 45% | 80 nM | – | – | –
2 | CC(C)(C)c1ccc(-n2nc(-c3ccccn3)cc2CCCCCC(=O)N[C@H](C(N)=O)c2ccc(O)cc2)cc1 | 78% | 170 nM | – | – | –
3 | CC(C)(C)c1ccc(-n2nc(-c3cccnc3)cc2CCCCC(=O)N[C@@H](Cc2ccc(O)cc2)C(N)=O)cc1 | 70% | 20 nM | Dose-dependent effect | 1310 nM | 78%
4 | CC(C)(C)c1ccc(-n2nc(-c3ccncc3)cc2CCCCC(=O)N[C@H](CC(N)=O)Cc2ccc(O)cc2)cc1 | 66% | 190 nM | – | – | –
5 | CC(C)(C)c1ccc(-n2nc(-c3ccncc3)cc2CCCCC(=O)N[C@@H](Cc2ccc(O)cc2)C(N)=O)cc1 | 55% | 250 nM | – | – | –
6 | CC(C)(C)c1ccc(-n2nc(-c3cccnc3)cc2CCC(=O)N[C@@H](Cc2ccc(O)cc2)C(N)=O)cc1 | – | > 100000 nM | – | – | –
7 | CC(C)(C)c1ccc(-n2nc(CCCCC(=O)N[C@@H](Cc3ccc(O)cc3)C(N)=O)cc2-c2ccncc2)cc1 | – | 2300 nM | – | – | –
8 | CC(C)(C)c1ccc(-n2nc(-c3cc4ccccc4cn3)cc2-c2cccc(C(=O)N[C@@H](Cc3ccc(O)cc3)C(N)=O)c2)cc1 | 19% | 500 nM | – | – | –
9 | CC(C)(C)Oc1ccc(C[C@H](NC(=O)CCCCc2cc(-c3cccnc3)nn2-c2ccc(C(C)(C)C)cc2)C(N)=O)cc1 | 72% | 12100 nM | – | – | –
10 | CC(C)(C)c1ccc(-n2nc(-c3ccncc3)cc2NCCCC(=O)N[C@@H](Cc2ccc(O)cc2)C(N)=O)cc1 | – | > 100000 nM | – | – | –
11 | CC(C)(C)c1ccc(-n2nc(-c3ccccn3)cc2CCCCCC(=O)N[C@@H](Cc2cccc(O)c2)C(N)=O)cc1 | 41% | 150 nM | – | – | –
